Data reported in PMC7114315 (Antiviral Research, 2010).
Like-named read-outs stand apart in the source and are kept apart here.

Columns and labels:
[1] = Cell viability by MTT assay; assay type: cell-based, Felis catus; conditions: cat (Felis catus), fcwf-4 cells
Procedure, shortened: (§1)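 fcwf-4 cells grown in DMEM with 5% FBS, penicillin/streptomycin, 5% CO2, 37 °C; 20,000 cells/well seeded, 24 h at 37 °C to confluence. Test compounds (in DMSO or double distilled water), twofold serially diluted, applied 72 h. MTT ([…]) 4 h at 37 °C, lysis overnight at room temperature, absorbance 570/655 nm. Viability = treated/untreated OD × 100; CC50 = 50% viability reduction; triplicate.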

fcwf-4 cells = test: Cell viability by MTT assay; assay type: cell-based, Felis catus; conditions: for Cytotoxic effect under the tested concentrations: three days of treatment, Fig. 1; for CC50: fcwf-4 cells, 72 h, MTT
Procedure, shortened: as §1

[2] = 9 clinical healthy FCoV-shedding cats, 6.25 mg to 50 mg/kg/day per os, preliminary
[3] = test system: FCoV (NTU156) in fcwf-4 cells; assay type: cell-based, feline coronavirus
SARS-CoV = conditions: read-out: IC50 on SARS-CoV; cited from earlier work
[4] = test system: FCoV (NTU156) in fcwf-4 cells; test: microbe, parasite or virus in culture; assay type: cell-based, feline coronavirus

| Compound | CC50 at 72 h [1] [µM] | Cytotoxic effect under the tested concentrations (fcwf-4 cells) | other results |
| --- | --- | --- | --- |
| Nc1ccn([C@@H]2CS[C@H](CO)O2)c(=O)n1 [Lamivudine, lamivudine] | ≥ 27.3 |  |  |
| O=c1[nH]c(=O)n([C@H]2C[C@H](O)[C@@H](CO)O2)cc1I [Idoxuridine, idoxuridine] | ≥ 141 |  |  |
| CC(C)(C)NC(=O)[C@@H]1CN(Cc2cccnc2)CCN1C[C@@H](O)C[C@@H](Cc1ccccc1)C(=O)N[C@H]1c2ccccc2C[C@H]1O [Indinavir, indinavir] | ≥ 70.2 |  |  |
| NC(=O)c1ncn([C@@H]2O[C@H](CO)[C@@H](O)[C@H]2O)n1 [Ribavirin, ribavirin] | ≥ 409 |  |  |
| Cc1cc(O)c2c(c1)C(=O)c1cc(O)cc(O)c1C2=O [Emodin, emodin] | 67.4 | dramatic cytotoxic effect |  |
| Nc1nc2c(ncn2COCCO)c(=O)[nH]1 [Acyclovir, acyclovir] | ≥ 888 |  |  |
| Cc1cn([C@H]2C=C[C@@H](CO)O2)c(=O)[nH]c1=O [Stavudine, stavudine] | ≥ 55.8 |  |  |
| O=C1Nc2ccc(Cl)cc2[C@@](C#CC2CC2)(C(F)(F)F)O1 [Efavirenz, efavirenz] | 52.1 | dramatic cytotoxic effect |  |
| CC(C)(C)NC(=O)[C@@H]1C[C@@H]2CCCC[C@@H]2CN1C[C@@H](O)[C@H](Cc1ccccc1)NC(=O)[C@H](CC(N)=O)NC(=O)c1ccc2ccccc2n1 [Saquinavir, saquinavir] | 95.8 | dramatic cytotoxic effect |  |
| Cc1c(O)cccc1C(=O)N[C@@H](CSc1ccccc1)[C@H](O)CN1C[C@H]2CCCC[C@H]2C[C@H]1C(=O)NC(C)(C)C [Nelfinavir, nelfinavir] | 11.5 | dramatic cytotoxic effect | Side effects (e.g., diarrhea or nausea) [2]: no obviously side effects; Number of CPE foci compared with untreated groups [3]: significantly inhibited the number of CPE foci; Induction of CPE foci ([3]; only the highest concentration, 9.41 μM, P < 0.001, […]): significantly blocked the induction of CPE foci; IC50 (SARS-CoV): 0.048 µM; IC50 ([4]; Alphacoronavirus 1, 72 h): 8.19 µM |
| COC(=O)N[C@H](C(=O)N[C@@H](Cc1ccccc1)[C@@H](O)CN(Cc1ccc(-c2ccccn2)cc1)NC(=O)[C@@H](NC(=O)OC)C(C)(C)C)C(C)(C)C [Atazanavir, atazanavir] | 48.6 | dramatic cytotoxic effect |  |
| Galanthus nivalis agglutinin |  |  | Inhibition of CPE foci, concentration-dependence ([3]; all four concentrations, […]): strong inhibitory activities at all four concentrations; IC50 [4]: 8.8e-06 µM; CC50 (fcwf-4 cells): ≥ 0.00192 µM |
| CN(C)CCCN1c2ccccc2Sc2ccccc21 [Promazine, promazine] | ≥ 0.1 |  |  |
| Cc1ccnc2c1NC(=O)c1cccnc1N2C1CC1 [Nelvirapine, nelvirapine] |  |  | CC50 (fcwf-4 cells): ≥ 46.9 µM |
